From PubChem BioAssay
Hits are enriched below; roughly 2.1% of the tested compounds scored in any of these assays.
GRK2 aptamer HTS – compounds blocking aptamer binding on GRK2 – biochemical, human GRK2, bead flow cytometry, HTS, primary screen; FAM-aptamer displacement from GRK2; inhibition of aptamer binding, % at 10 µM; 330,000 tested, 0.59% active;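 active means inhibition of aptamer binding above 40%, roughly 3 SD of noise, on plates passing a quality check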;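 further: median bead fluorescence of bound FAM aptamer so fluorescent compounds give negative values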
Target sequence (P25098 whole entry, looked up): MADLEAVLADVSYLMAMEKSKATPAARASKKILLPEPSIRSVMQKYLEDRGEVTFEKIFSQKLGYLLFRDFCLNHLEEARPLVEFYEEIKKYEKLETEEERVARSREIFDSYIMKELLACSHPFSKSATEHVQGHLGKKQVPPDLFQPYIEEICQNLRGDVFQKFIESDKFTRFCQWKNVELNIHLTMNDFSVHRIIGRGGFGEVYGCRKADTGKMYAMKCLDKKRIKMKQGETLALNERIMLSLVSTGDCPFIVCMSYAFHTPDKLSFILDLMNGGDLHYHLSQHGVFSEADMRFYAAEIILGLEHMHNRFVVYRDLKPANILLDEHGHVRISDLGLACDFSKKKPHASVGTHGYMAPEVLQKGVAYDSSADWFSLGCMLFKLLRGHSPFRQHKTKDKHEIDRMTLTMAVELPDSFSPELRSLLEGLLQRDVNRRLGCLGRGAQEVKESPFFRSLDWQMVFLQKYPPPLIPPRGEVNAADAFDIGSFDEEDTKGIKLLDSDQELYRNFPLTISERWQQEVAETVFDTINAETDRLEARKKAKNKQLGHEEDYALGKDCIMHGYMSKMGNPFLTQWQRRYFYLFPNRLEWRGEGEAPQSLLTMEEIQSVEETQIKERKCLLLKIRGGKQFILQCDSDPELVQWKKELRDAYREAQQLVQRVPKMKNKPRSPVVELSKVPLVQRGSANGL
SUMO1 PPI mod – modulators of SUMO1 protein-protein interactions, primary screen, biochemical, uHTS | SUMO1 binding to a labelled peptide, TR-FRET, 1 h | inhibition, % at 20 µM | Small ubiquitin-related modifier 1 (Homo sapiens), P63165 | AID 602429, 2012 | 360,000 tested, 0.33% active; in the data active means inhibition above about 37%
DNMT1 block – human DNMT1 methyltransferase inhibitors, primary screen, biochemical, molecular beacon, fluorescence, HinP1I cleavage, uHTS | inhibition (reported as % activation of signal), % at 10 µM | 360,000 tested, 0.83% active | AID 588458, 2011 | DNA (cytosine-5)-methyltransferase 1 (Homo sapiens), P26358; in the data active means inhibition above about 50%
Scp1 inh – Scp-1 phosphatase inhibitors, primary screen, biochemical, colorimetric, uHTS; Carboxy-terminal domain RNA polymerase II polypeptide A small phosphatase 1 (Homo …; Recombinant Scp1, phosphopeptide, malachite green phosphate absorbance; inhibition, % at 20 µM; 340,000 tested, 0.88% active; AID 493091, 2011;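 active means inhibition above about 50% at 20 µM, limit read from the data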;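 further: plate controls were DMSO wells with enzyme for no effect and wells lacking enzyme for full effect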
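Material: truncated SCP-1 phosphatase (76-261aa) / Buffer or medium: 50 mM Tris acetate pH 5.5, 0.005% Tween-20, 10 mM MgCl2 / Compound dosing: one concentration, 20 µM, with 1.0% DMSO / Incubation: 45 min room-temperature reaction, 5 min colour, 30 min stabiliser / Detection: colorimetric free-phosphate detection, absorbance 630 nm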
STEP block – STEP phosphatase inhibitors, primary screen, biochemical, fluorescence intensity, uHTS; inhibition, % at 20 µM; 360,000 tested, 0.25% active; AID 588621, 2011; recombinant STEP, OMFP fluorogenic substrate; Tyrosine-protein phosphatase non-receptor type 5 (Homo sapiens), P54829;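 active means inhibition at 20 µM, scaled per plate between control wells, above about 37%, limit read from the data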;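 further: 0% = DMSO with enzyme and substrate and 100% = substrate only without enzyme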
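Assay system: isolated STEP enzyme. Buffer or medium: pH 6.0 Bis-Tris with DTT and Tween 20. Also added: fluorogenic phosphatase substrate OMFP at 25 µM final. Dosing: 20 µM, 1% DMSO. Timing: 20 min reaction, room temperature, in the dark. Measured by: fluorescence intensity, excitation 480 nm, emission 540 nm. Evaluation: normalized % inhibition.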
LMPTP block – LMPTP phosphatase inhibitors, primary screen, biochemical, fluorescence intensity, uHTS | 360,000 tested, 0.22% active | recombinant LMPTP-A, OMFP fluorogenic substrate | inhibition, % at 20 µM | AID 651560, 2012 | Low molecular weight phosphotyrosine protein phosphatase (Homo sapiens), P24666;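 active means compounds that cut the enzyme signal by at least half of the control window in the single-dose screen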;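 further: plate controls were DMSO wells with enzyme plus substrate for no effect and substrate without enzyme for full effect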
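Buffer or medium: Bis-Tris pH 6.0, DTT, detergent; Assay system: LMPTP-A enzyme; Quantity: 0.625 nM enzyme; Detection: endpoint fluorescence intensity; Times: 50 min dark incubation at room temperature; Controls: substrate-only low control, DMSO enzyme-plus-substrate high control; Doses: single 20 µM dose; Read-out: percent inhibition versus substrate-only and uninhibited controls; Reagent: 400 µM OMFP.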
Scp1 confirm – Scp-1 phosphatase inhibitors, retest, confirmation, biochemical, colorimetric, single concentration. shares compounds with Scp1 inh. recombinant SCP-1 catalytic domain, phosphate release, malachite green absorbance. inhibition, % at 20 µM. 2,500 tested, 61% active. AID 540281, 2011;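 further: plate controls were DMSO with enzyme for no effect and buffer wells lacking enzyme for full effect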
MG interference – colorimetric readout interference by compounds, confirmation, artefact control for Scp-1 inhibitor project, biochemical, single concentration; apparent inhibition (interference), % at 20 µM; 2,500 tested, under 10 active; shares compounds with Scp1 inh; Colorimetric interference counterscreen, malachite green absorbance 630 nm;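 further: compounds added after enzyme reaction finished so only phosphate colour detection is probed; plate controls were DMSO wells with completed Scp-1 reaction for no effect and substrate wells lacking enzyme for full effect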
Scp1 DSF – Scp-1 binding by thermal shift, confirmation, orthogonal assay for Scp-1 inhibitor project, biophysical, differential scanning fluorimetry. shares compounds with Scp1 inh. thermal shift relative to vanadate control, % at 40 µM. 1,500 tested, 25% active. Recombinant SCP1, Sypro Orange thermal shift Tm. AID 540329, 2011;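 active means substances whose mean melting-temperature shift, as a percentage of the reference inhibitor's shift, reaches about 5.3%, limit read from the data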;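 further: 0% = Tm of DMSO wells and 100% = Tm with sodium orthovanadate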
* = called active by the depositor; . = no result given.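 How the source made its calls, unless noted: active means inhibition of at least 30% at 20 µM; inactive means the rest.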

SMILES | GRK2 aptamer HTS | SUMO1 PPI mod | DNMT1 block | Scp1 inh | STEP block | LMPTP block | Scp1 confirm | MG interference | others
CCOC(=O)C1(C)CCCN(C(=O)c2c(-c3ccccc3)noc2C)C1 (stereo not given) | . | -7 | 5 | . | -2 | 1 | . | .
COc1ccc(C)cc1NC(=O)Cc1c(C(=O)O)n(C)c2ccccc12 | 0 | 2 | -2 | -19 | -2 | -1 | . | .
Cc1noc(C)c1NC(=O)N(C)C[C@H]1OCc2cnnn2CCCC(=O)N([C@H](C)CO)C[C@H]1C | . | -3 | 4 | . | -1 | -1 | . | .
C/C(=N\NC(=O)c1cc(Br)ccc1O)c1cccs1 | 1 | 3 | 5 | 66* | 5 | -1 | 69* | -7 | Scp1 DSF=-2
C[n+]1ccccc1C1CCCC/C1=N\NC(N)=S (stereo not given) | 3 | -2 | 8 | 113* | 0 | -1 | 100* | 1 | Scp1 DSF=-9
CCCS(=O)(=O)NC(=O)C1(C)CCCN(C(=O)CSc2ccccc2)C1 (stereo not given) | . | 5 | 0 | . | 0 | -2 | . | .
O=C(Nc1ccc2c(c1)C(=O)NC2=O)c1cccc(Cl)c1 | 0 | 3 | 28 | 54* | 22 | 3 | 66* | -14 | Scp1 DSF=0
C[C@H](CO)N1C[C@H](C)[C@@H](CN(C)Cc2ccc(C(=O)O)cc2)Oc2c(NS(=O)(=O)c3cccs3)cccc2C1=O | 2 | 5 | 1 | 50* | 5 | -1 | -5 | -18
O=C(Nc1ccc(F)c(Cl)c1)C1Cc2c(-c3ccccc3Oc3ccccc3)ccnc2O1 (stereo not given) | . | 5 | -11 | . | -4 | 6 | . | .
O=S(=O)(c1ccc(N2CCOCC2)nc1)N1CCOCC1 | 2 | 2 | -2 | -4 | 2 | 1 | . | .
CNc1ncnc2c1ncn2[C@H]1CN(Cc2ccc3c(c2)OCO3)C[C@@H](CO)O1 | . | -3 | 1 | . | 3 | -2 | . | .
CCOc1ccc(C(=O)CN2C(=O)NC3(CCCc4ccccc43)C2=O)cc1 (stereo not given) | . | 1 | -6 | . | 1 | 0 | . | .
CCc1cc(=O)oc2c3c(cc(OCC(=O)Nc4cccnc4)c12)OC(C)(C)CC3 | 0 | 6 | 0 | 7 | 0 | 2 | . | .
CC[N+](CC)=N/N=C1\C=CC[N+]([O-])=C1 | . | -3 | . | . | . | 0 | . | .
COc1ccc(Br)cc1C(=O)Nc1cccc(-c2nnc(-c3ccco3)o2)c1 | 0 | 18 | 44 | 98* | 33 | 32 | 72* | -11 | Scp1 DSF=2
COc1ccc(CCNC(=O)c2cc(-c3ccco3)nc3ccccc23)cc1 | 11 | . | . | 87* | . | . | 73* | -6 | Scp1 DSF=5
CN(C)CCCN(C(=O)c1ccc(Br)s1)c1nc2cc3c(cc2s1)OCCO3 | 0 | -1 | 1 | 1 | 1 | 0 | . | .
O=C1NCCN1CCNS(=O)(=O)c1ccc(F)cc1 | 0 | 1 | 2 | -10 | 2 | -1 | -19 | -16
